Experimental data: ChEMBL document CHEMBL2157876, “Identification of a 2-phenyl-substituted octahydrobenzo[f]quinoline as a dopamine D₃ receptor-selective full agonist ligand” (Bioorg Med Chem, 2012)

What was measured:
Sus scrofa = organism: Sus scrofa; experiment: Selectivity ratio of Ki for dopamine D2 like receptor in pig striatal homogenates to Ki for dopamine D1 like receptor in pig striatal homogenates; format: tissue-based
How it was run: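 Porcine striatal homogenate in 50 mM HEPES, 4 mM MgCl2, pH 7.4. […] D2-like sites labelled with 0.2–0.4 nM [3H]N-methylspiperone plus 50 nM ketanserin to block 5-HT2A. Nonspecific binding with 5 µM (+)-butaclamol. 30 min at 37 °C, filtration, scintillation counting. Ki by Cheng-Prusoff from IC50. At least three experiments.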

Homo sapiens [1] = organism: Homo sapiens; experiment: Selectivity ratio of Ki for human dopamine D3 receptor to Ki for human dopamine D2long receptor
How it was run: (§1)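 Membranes from HEK293 cells transiently expressing human receptors: D1 at ~2840 fmol/mg, D2Long at ~2500 fmol/mg, D3 at ~1980 fmol/mg. Buffer 50 mM Tris, 4 mM MgCl2, pH 7.4. […] 5 µM (+)-butaclamol for nonspecific binding. 30 min at 37 °C, filtration, scintillation.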

D(3) dopamine receptor [2] = molecular target: T1, D(3) dopamine receptor (Homo sapiens, UniProt P35462); experiment: Agonist activity at dopamine D3 receptor in human U2OS-D3 cells assessed as EA-tagged beta-arrestin translocation after 1.5 hrs by luminescence based beta-galactosidase assay relative to dopamine; format: functional, cell-based
T1 sequence (P35462 whole entry): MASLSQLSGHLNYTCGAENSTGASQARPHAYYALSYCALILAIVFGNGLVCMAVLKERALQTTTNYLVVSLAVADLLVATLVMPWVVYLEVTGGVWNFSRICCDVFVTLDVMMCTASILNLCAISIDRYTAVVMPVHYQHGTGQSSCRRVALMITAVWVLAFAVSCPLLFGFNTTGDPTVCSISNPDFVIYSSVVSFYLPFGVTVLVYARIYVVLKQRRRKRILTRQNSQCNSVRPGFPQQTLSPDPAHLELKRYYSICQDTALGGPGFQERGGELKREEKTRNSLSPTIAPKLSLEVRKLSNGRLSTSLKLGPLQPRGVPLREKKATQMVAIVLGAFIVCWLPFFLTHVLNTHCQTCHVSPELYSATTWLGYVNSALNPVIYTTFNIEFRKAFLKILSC

Homo sapiens [3] = organism: Homo sapiens; experiment: Selectivity ratio of Ki for human dopamine D3 receptor to Ki for human dopamine D1 receptor; how it was run: as §1
[4] = Displacement of [3H]-N-methylspiperone from dopamine D2 like receptor in pig striatal homogenates after 30 mins by scintillation counting; format: tissue-based, Sus scrofa
D(1A) dopamine receptor = D(1A) dopamine receptor (Homo sapiens, UniProt P21728); experiment: Displacement of [3H]-SCH-23390 from human dopamine D1 receptor expressed in HEK293 cells after 30 mins by scintillation counting; format: cell-based
Sequence of D(1A) dopamine receptor (P21728 whole entry): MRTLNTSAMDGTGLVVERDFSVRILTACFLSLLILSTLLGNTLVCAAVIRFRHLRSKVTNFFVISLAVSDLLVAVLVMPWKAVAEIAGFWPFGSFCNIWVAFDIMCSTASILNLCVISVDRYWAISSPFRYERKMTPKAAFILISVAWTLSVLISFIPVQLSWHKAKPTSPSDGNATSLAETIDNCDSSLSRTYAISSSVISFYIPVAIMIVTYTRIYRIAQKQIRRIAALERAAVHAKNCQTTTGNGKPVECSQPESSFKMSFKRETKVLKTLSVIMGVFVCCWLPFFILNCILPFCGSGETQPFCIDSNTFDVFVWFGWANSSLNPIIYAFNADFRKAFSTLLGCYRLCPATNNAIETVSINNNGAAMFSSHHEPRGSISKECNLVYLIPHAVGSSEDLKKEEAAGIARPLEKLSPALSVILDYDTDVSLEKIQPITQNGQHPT

[5] = Displacement of [3H]-SCH-23390 from dopamine D1 like receptor in pig striatal homogenates after 30 mins by scintillation counting; format: tissue-based, Sus scrofa
D(3) dopamine receptor [6] = molecular target: T1, D(3) dopamine receptor; experiment: Displacement of [3H]-N-methylspiperone from human dopamine D3 receptor expressed in HEK293 cells after 30 mins by scintillation counting; format: cell-based
D(2) dopamine receptor = D(2) dopamine receptor (Homo sapiens, UniProt P14416); experiment: Displacement of [3H]-N-methylspiperone from human dopamine D2long receptor expressed in HEK293 cells after 30 mins by scintillation counting; format: cell-based
Sequence of D(2) dopamine receptor (P14416 whole entry): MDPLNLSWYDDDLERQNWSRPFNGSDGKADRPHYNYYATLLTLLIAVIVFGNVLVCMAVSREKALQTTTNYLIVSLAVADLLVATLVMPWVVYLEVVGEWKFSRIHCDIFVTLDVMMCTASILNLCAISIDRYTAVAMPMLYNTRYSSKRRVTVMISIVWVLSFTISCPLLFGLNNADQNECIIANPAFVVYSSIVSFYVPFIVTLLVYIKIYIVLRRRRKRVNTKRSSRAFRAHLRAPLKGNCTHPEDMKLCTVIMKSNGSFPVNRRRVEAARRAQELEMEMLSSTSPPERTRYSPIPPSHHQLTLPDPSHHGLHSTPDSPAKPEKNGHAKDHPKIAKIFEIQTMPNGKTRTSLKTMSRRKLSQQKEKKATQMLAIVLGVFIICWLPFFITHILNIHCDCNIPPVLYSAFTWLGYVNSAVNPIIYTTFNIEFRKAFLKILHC

CCCN1C[C@H](c2ccc(O)cc2)C[C@@H]2c3cc(O)c(O)cc3CC[C@H]21 (relative stereo)
Ratio Ki (Sus scrofa): 61
Ratio Ki (Homo sapiens [1]): 145
Emax (D(3) dopamine receptor [2]): 103%
Ratio Ki (Homo sapiens [3]): 840
Ki [4]: 10 nM
Ki (D(1A) dopamine receptor): 921 nM
Ki [5]: 630 nM

Oc1cc2c(cc1O)[C@H]1C[C@@H](c3ccccc3)CN[C@@H]1CC2 (racemic)
Ratio Ki (Sus scrofa): 31
Ki [4]: 30 nM
Ki [5]: 930 nM

CN1CCc2cc(Cl)c(O)cc2[C@@H](c2ccccc2)C1.O=C(O)/C(O)=C(/O)C(=O)O
Ki [5]: 0.31 nM

Oc1ccc2c(c1O)C[C@@H](c1ccccc1)[C@@H]1CCNC[C@@H]21
Ki [4]: 180 nM
Ki (D(1A) dopamine receptor): 47 nM
Ki [5]: 8.2 nM
Ki (D(3) dopamine receptor [6]): 210 nM

Oc1cc2c(cc1O)[C@H]1c3ccccc3CN[C@@H]1CC2 (relative stereo) [DIHYDREXIDINE]
Ki [4]: 200 nM

Oc1cc2c(cc1O)[C@H]1C[C@@H](c3ccc(C(F)(F)F)cc3)CN[C@@H]1CC2 (racemic)
Ratio Ki (Sus scrofa): 16
Ki [4]: 150 nM
Ki [5]: 2370 nM

Cc1ccc([C@H]2CN[C@@H]3CCc4cc(O)c(O)cc4[C@H]3C2)cc1 (racemic)
Ratio Ki (Sus scrofa): 14
Ki [4]: 56 nM
Ki [5]: 810 nM

Oc1cccc([C@H]2CN[C@@H]3CCc4cc(O)c(O)cc4[C@H]3C2)c1 (racemic)
Ratio Ki (Sus scrofa): 20
Ki [4]: 29 nM
Ki [5]: 580 nM

Oc1ccc([C@H]2CN[C@@H]3CCc4cc(O)c(O)cc4[C@H]3C2)cc1 (racemic)
Ratio Ki (Sus scrofa): 34
Ratio Ki (Homo sapiens [1]): 10
Ki [4]: 14 nM
Ki (D(1A) dopamine receptor): 550 nM
Ki [5]: 490 nM
Ki (D(2) dopamine receptor): 490 nM
Ki (D(3) dopamine receptor [6]): 50 nM
